Marks after values point to notes of the source that are not given here.
Assays:
[1] = system: Lys529Ala,Arg530Ala,Arg532Ala FXIa-CD; assay: Inhibition of FXIa-CD triple mutant; format: biochemical, human; conditions: Arg532Ala vs FXIa-CD
How it was run: (§1)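 Human FXI cDNA with Cys362Ser/Cys482Ser, so the catalytic domain separates from the heavy chain, carried alanine substitutions at 170-helix residues (single or combined). It was stably expressed in HEK-293 with serum-free medium and purified on anti-FXI 1G5.12 affinity. It was activated with 5 μg/ml FXIIa at 37 °C, and the catalytic domain was isolated on 1G5.12. Dose-response used S2366 hydrolysis in 50 mM Tris-HCl pH 7.4, 150 mM NaCl, 0.1% PEG8000, 0.02% Tween80 at 37 °C, with logistic fits.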

Lys539Ala FXIa-CD = Lys539Ala FXIa-CD (Homo sapiens, UniProt P03951, C500S/K557A); assay: Inhibition of Lys539Ala FXIa-CD mutant; format: biochemical
Lys539Ala FXIa-CD, sequence (P03951 388-625 C500S/K557A): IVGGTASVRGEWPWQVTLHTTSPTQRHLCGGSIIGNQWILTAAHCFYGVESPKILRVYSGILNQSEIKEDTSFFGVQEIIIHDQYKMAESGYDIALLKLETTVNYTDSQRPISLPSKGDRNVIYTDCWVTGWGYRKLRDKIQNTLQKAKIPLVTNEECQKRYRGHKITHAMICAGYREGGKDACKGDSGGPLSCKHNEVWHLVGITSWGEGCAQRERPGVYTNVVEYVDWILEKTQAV
How it was run: as §1

[2] = molecular target: FXIa–CD containing Lys529Ala,Arg530Ala,Arg532Ala triple mutations (Homo sapiens, UniProt P03951, C500S/K547A/R548A/R550A); assay: Polybrene competition, S2366 hydrolysis, FXIa-CD triple mutant; format: biochemical; conditions: 30 μM polybrene
FXIa–CD containing Lys529Ala,Arg530Ala,Arg532Ala triple mutations, sequence (P03951 388-625 C500S/K547A/R548A/R550A): as the sequence (P03951 388-625 C500S/K557A) above, with K160A, R161A, R163A, A170K counted along it
How it was run: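 Recombinant FXIa catalytic domain bearing Lys529Ala/Arg530Ala/Arg532Ala (HEK-293 expressed, affinity purified, FXIIa-activated) was tested alongside full-length FXIa and wild-type catalytic domain. Proteolytic activity was measured by S2366 hydrolysis in the presence of 30 μM polybrene and 3 μM test compound.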

human plasma [3] = assay: Prothrombin time; format: biochemical
How it was run: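 One-stage recalcification assay. Test compound was brought up in citrated pooled normal human plasma and held 30 s at 37 °C. Prewarmed reconstituted thromboplastin-D was added, and clot time was read on a fibrometer. Runs were in duplicate and the mean of two is reported. A quadratic trend line gave the concentration needed to double clotting time.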

FXIa-CD = FXIa-CD (Homo sapiens, UniProt P03951, C500S); assay: Inhibition of recombinant wild type FXIa catalytic domain; format: biochemical; conditions: catalytic domain alone
FXIa-CD, sequence (P03951 388-625 C500S): as the sequence (P03951 388-625 C500S/K557A) above, with A170K counted along it
How it was run: as §1

FXIa-DEGR = FXIa-DEGR (Homo sapiens, UniProt P03951); assay: Fluorescence titration of active site labeled FXIa; format: binding; conditions: 250 nM FXIa-DEGR, pH 7.4, 37 °C; for ΔFMAX: 547 nm
FXIa-DEGR, sequence (P03951 388-625 limits assumed): as the sequence (P03951 388-625 C500S/K557A) above, with S113C, A170K counted along it
FXIa-DEGR, sequence (P03951 19-387 partner limits assumed): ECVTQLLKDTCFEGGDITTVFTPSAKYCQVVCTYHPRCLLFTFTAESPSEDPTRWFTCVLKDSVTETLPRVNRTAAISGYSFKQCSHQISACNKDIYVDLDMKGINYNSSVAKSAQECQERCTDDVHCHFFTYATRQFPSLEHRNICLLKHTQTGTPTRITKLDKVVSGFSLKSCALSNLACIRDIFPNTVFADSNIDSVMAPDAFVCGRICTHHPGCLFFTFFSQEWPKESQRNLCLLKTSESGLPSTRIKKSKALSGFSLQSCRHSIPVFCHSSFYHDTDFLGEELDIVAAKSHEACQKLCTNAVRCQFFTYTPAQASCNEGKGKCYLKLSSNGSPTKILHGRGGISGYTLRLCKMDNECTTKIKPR
How it was run: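 Plasma-derived human FXIa with a dansyl active-site label (FXIa-DEGR, 250 nM) in 50 mM Tris-HCl pH 7.4, 150 mM NaCl, 0.1% PEG8000 at 37 °C was titrated with aliquots of test compound in the same buffer. Emission at 547 nm (excitation 345 nm) was tracked. Hill-equation fits gave KD,app, n and ΔFMAX. At least two runs were done.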

human plasma [4] = assay: Activated partial thromboplastin time; format: biochemical
How it was run: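 Citrated pooled normal human plasma was mixed with test compound and prewarmed APTT reagent (0.2% ellagic acid) and incubated 4 min at 37 °C. Clotting was started with prewarmed 25 mM CaCl2, and clot time was read on a fibrometer. Runs were in duplicate. A quadratic trend line of clot time versus concentration gave the concentration doubling clotting time.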

Lys535Ala FXIa-CD = Lys535Ala FXIa-CD (Homo sapiens, UniProt P03951, C500S/K553A); assay: Inhibition of Lys535Ala FXIa-CD mutant; format: biochemical
Lys535Ala FXIa-CD, sequence (P03951 388-625 C500S/K553A): as the sequence (P03951 388-625 C500S/K557A) above, with K166A, A170K counted along it
How it was run: as §1

human factor XIa [5] = molecular target: T1, human factor XIa (Homo sapiens, UniProt P03951); assay: Direct inhibition of FXIa, chromogenic substrate; format: biochemical
T1 sequence (P03951 388-625 limits assumed): as the sequence (P03951 388-625 C500S/K557A) above, with S113C, A170K counted along it
T1 sequence (P03951 19-387 partner limits assumed): as the sequence (P03951 19-387 partner limits assumed) above

human factor XIa [6] = molecular target: T1, human factor XIa; assay: Michaelis-Menten kinetics of S2366 hydrolysis by FXIa in presence of 14S; format: biochemical

Row | SMILES | activity in the PT assay (human plasma [3]; human plasma) | Hill coefficient n (FXIa-DEGR) | ΔFMAX (FXIa-DEGR) | prolongation of APTT (human plasma [4]) | further results
1 | O=c1c2ccccc2nc(-c2ccc(OS(=O)(=O)O)cc2)n1CCCCCCn1cc(Cn2c(-c3ccc(OS(=O)(=O)O)cc3)nc3ccccc3c2=O)nn1 [Inhibitor 16S] | much less active | 6.4 ± 2.0 | 90 ± 3% | dose-dependent prolongation | reduction in potency [1]: approximately 5 fold; change in IC50 from wild-type FXIa-CD (Lys539Ala FXIa-CD): no change in IC50; loss in inhibition by addition of polybrene [2]: 1.45 fold; 2 × PT (concentration to double clotting time) (human plasma [3]; citrated human plasma): >2000 µM; inhibition of FXIa-CD compared with wild-type enzyme (FXIa-CD): as potently as the wild-type enzyme; change in IC50 from wild-type FXIa-CD (Lys535Ala FXIa-CD): no change in IC50
2 | CC(=O)Oc1cccc(-c2nc3ccccc3c(=O)n2Cc2cn(CCCCn3c(-c4cccc(OS(=O)(=O)O)c4)nc4ccccc4c3=O)nn2)c1 [Inhibitor 7S] | – | – | – | – | inhibition of factor XIa (in words) (human factor XIa [5]; pH 7.4, 37 °C): inactive
3 | O=c1c2ccccc2nc(-c2cccc(OS(=O)(=O)O)c2)n1CCCCn1cc(Cn2c(-c3ccc(OS(=O)(=O)O)cc3)nc3ccccc3c2=O)nn1 [Inhibitor 14S] | – | 9.0 ± 1.1 | 57 ± 2% | – | mechanism of factor XIa inhibition (human factor XIa [6]): non-competitive; VMAX of substrate hydrolysis (human factor XIa [6]; 135 μM 14S, pH 7.4, 37 °C): 5.1±0.5 mAU/min
4 | O=c1c2ccccc2nc(-c2ccc(OS(=O)(=O)O)cc2)n1Cc1cn(CCn2cc(Cn3c(-c4ccc(OS(=O)(=O)O)cc4)nc4ccccc4c3=O)nn2)nn1 [Inhibitor 28S] | – | – | – | – | IC50 (human factor XIa [5]): < 100 µM; fold less potent than 15S (human factor XIa [5]; versus 15S): approximately 6 fold
5 | O=c1c2ccccc2nc(-c2ccc(OS(=O)(=O)O)cc2)n1CCCCCn1cc(Cn2c(-c3ccc(OS(=O)(=O)O)cc3)nc3ccccc3c2=O)nn1 [Inhibitor 15S] | much less active | 6.8 ± 2.7 | 72 ± 2% | dose-dependent prolongation | –
6 | O=c1c2ccccc2nc(-c2ccc(OS(=O)(=O)O)cc2)n1CCCCn1cc(Cn2c(-c3ccc(OS(=O)(=O)O)cc3)nc3ccccc3c2=O)nn1 [Inhibitor 13S] | reasonable dose-dependent prolongation of clotting time | 7.9 ± 1.9 | 66 ± 2 ^b % | dose-dependent prolongation | 2-fold increase in PT (concentration) (human plasma [3]; human plasma, calculated from trend line): about 1.12 mM

— paper PMC3625964 (Journal of medicinal chemistry, 2013)
